Experimental data taken from ChEMBL document CHEMBL1833907, “Triterpenoid constituents from the roots of Paeonia rockii ssp. rockii” (J Nat Prod, 2011).
Active and inactive are the calls of the source. No cut-off for these calls is given here.

Key:
Type in all cases: functional, cell-based
M14 [1] = experiment: Cytotoxicity against human M14 cells at 1 to 50 uM after 48 hrs by MTT assay
Summary of the method: (§1)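 M-14 melanoma cells grown in DMEM with 2 mM L-glutamine, 10% heat-inactivated FBS and 1% penicillin/streptomycin, used for at most 10 passages. Cells were seeded at 3 × 10^3 per well, given serial dilutions (1–50 μM) and incubated 48 h at 37 °C in humidified 5% CO2. Viability was read by MTT at 620 nm.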

M14 [2] = experiment: Cytotoxicity against human M14 cells after 48 hrs by MTT assay; conditions: M14, 48 h; summary of the method: as §1
M14 [3] = experiment: Induction of apoptosis in human M14 cells assessed as activation of caspase-3 at 50 uM after 24 hrs by Western blot analysis presence of polycaspase inhibitor z-VAD-fmk
M14 [4] = experiment: Induction of apoptosis in human M14 cells assessed as increase in hypodiploid cells after 24 hrs using propidium iodide staining by flow cytometry
Summary of the method: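 M-14 melanoma cells (DMEM, 2 mM L-glutamine, 10% heat-inactivated FBS, 1% penicillin/streptomycin, 37 °C, humidified 5% CO2, ≤10 passages) incubated 24 h with serial dilutions of compounds (1–50 μM). Nuclei stained with propidium iodide and analysed by flow cytometry. Apoptosis is taken as the percentage of hypodiploid nuclei versus untreated control. Three experiments, each in triplicate, means ± SEM.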

M14 [5] = experiment: Induction of apoptosis in human M14 cells assessed as activation of caspase-3 at 50 uM after 8 to 24 hrs by Western blot analysis
M14 [6] = experiment: Induction of apoptosis in human M14 cells assessed as increase in hypodiploid cells up to 25 uM after 24 hrs using propidium iodide staining by flow cytometry
Summary of the method: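 M-14 cells were treated with 1–50 μM for 24 h, then collected and stained with propidium iodide. The percentage of hypodiploid (apoptotic) nuclei was measured by flow cytometry against untreated controls. Values are means ± SEM of three experiments run in triplicate.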

Row | Structure (SMILES) | Activity (M14 [1]) | IC50 (M14 [2]) | also measured
1 | C=C1CC[C@]2(C(=O)O)CC[C@]3(C)C(=CC[C@@H]4[C@@]5(C)CC[C@H](O)[C@](C)(O)[C@@H]5CC[C@]43C)[C@@H]2C1 | inactive | – | –
2 | C=C(C)[C@@H]1CC[C@]2(C(=O)O)CC[C@]3(C)[C@H](CC[C@@H]4[C@@]5(C)CC[C@H](O)C(C)(C)[C@@H]5CC[C@]43C)[C@@H]12 [BETULINIC ACID] | – | 50 µM | Activity (M14 [3]): inactive; Activity (M14 [4]): Dose-dependent effect; Activity (M14 [5]): Active
3 | C=C(C)[C@@H]1CC[C@]2(C(=O)O)CC[C@]3(C)[C@H](CC[C@@H]4[C@@]5(C)CC[C@H](O)[C@@](C)(CO)[C@@H]5CC[C@]43C)[C@@H]12 | – | 50 µM | –
4 | C=C1CC[C@@]23CC[C@]4(C)[C@@](OC2=O)([C@@H]3C1)[C@H]1O[C@H]1[C@@H]1[C@@]2(C)CC[C@H](O)[C@@](O)(CO)[C@@H]2CC[C@]14C | inactive | – | –
5 | O=C(O)c1ccccc1 | inactive | – | –
6 | C[C@@]12C[C@@]3(O)O[C@@H](O1)[C@]1(COC(=O)c4ccccc4)[C@@H]3C[C@]12O[C@@H]1O[C@H](COC(=O)c2ccccc2)[C@@H](O)[C@H](O)[C@H]1O | inactive | – | –
7 | COc1cc2c(cc1O)[C@H](CO)[C@H](c1ccc(CCCO)c(OC)c1)O2 [LAWSONICIN] | – | 100 µM | –
8 | CC1(C)CC[C@]2(C(=O)O)CC[C@]3(C)C(=CC[C@@H]4[C@@]5(C)CC[C@H](O)C(C)(C)[C@@H]5CC[C@]43C)[C@@H]2C1 [OLEANOLIC_ACID] | – | 82 µM | Activity (M14 [3]): inactive; Activity (M14 [6]): Active; Activity (M14 [5]): Active
9 | C=C1CC[C@]2(C(=O)O)CC[C@]3(C)C(=CC[C@@H]4[C@@]5(C)CC[C@H](O)C(C)(C)[C@@H]5CC[C@]43C)[C@@H]2C1 | inactive | – | –
10 | C[C@@]12CC(=O)[C@H]3C[C@]1(O)O[C@H](O2)[C@@H]3COC(=O)c1ccccc1 | inactive | – | –
11 | COc1ccc(C(C)=O)c(O)c1 | inactive | – | –
12 | CC1(C)CC[C@]2(C(=O)O)CC[C@]3(C)C(=CC[C@@H]4[C@@]5(C)CC[C@H](O)[C@@](C)(CO)[C@@H]5CC[C@]43C)[C@@H]2C1 [HEDERAGENIN] | – | 58 µM | Activity (M14 [3]): inactive; Activity (M14 [6]): Active; Activity (M14 [5]): Active
13 | CC1(C)[C@@H](O)CC[C@]2(C)[C@H]3C=CC4=C(O)C(=O)C(=O)[C@@]4(C)[C@]3(C)CC[C@@H]12 | inactive | – | –
